Active and inactive are the calls of the source. The calls are words filed in the database; no cut-off is given here.

Common to all, as to assay type: functional
Test [1] has as its system Rattus norvegicus. Description: Antiallergic activity in iv dosed ovalbumin-sensitized CFHB rat assessed as inhibition of passive cutaneous anaphylaxis after 30 mins by Evans blue staining. As to conditions: 0.5 h. The method, boiled down: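 Rats passively sensitized with 0.1 mL of 1:25 donor anti-ovalbumen serum (IgE plus IgG) at four dorsal sites, then challenged iv 72 h later with ovalbumen 1 mg plus 1% Evans blue (0.5 mL). Compound in Tris buffer/saline given iv 30 s before challenge at ≥3 doses, ≥7 rats per group. Blue spots scored 0–4 at 30 min. ED50 read from the dose–response curve of % inhibition versus controls.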

In test [2] the test system is Rattus norvegicus. As to the kind of experiment: Antiallergic activity in po dosed ovalbumin-sensitized CFHB rat assessed as inhibition of passive cutaneous anaphylaxis after 30 mins by Evans blue staining.
For test [3], the system named is Rattus norvegicus. Description: Antiallergic activity in ovalbumin-sensitized CFHB rat assessed as inhibition of passive cutaneous anaphylaxis at 10 mg/kg, iv after 30 mins by Evans blue staining. An outline of the steps:
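Sensitized with diluted (1:25) donor serum at four back sites. Challenge came 72 h later, iv, with ovalbumen 1 mg and 1% Evans blue 0.5 mL. Compound dissolved in Tris buffer, diluted in saline, and injected iv 30 s pre-challenge. Groups had at least seven rats, with matched controls. Skin spots were scored 0–4 for severity and area after 30 min. % inhibition came from the test versus control score difference.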

On to `O=C([O-])c1cc(=O)c2c(OCC(O)COc3cccc4oc(C(=O)[O-])cc(=O)c34)cccc2o1.[Na+].[Na+]` [CROMOLYN SODIUM], for which, in test [1], the ED50 is 1.21 mg/kg. The ED50 entry in test [2] was “inactive”.

Turning to `CCCCCCc1cc(S(C)(=O)=NC(N)=O)cc2c(=O)c3cc(C(=O)O)ccc3oc12` (stereo not drawn), in test [1], the ED50 was 0.009 mg/kg.

On to `CC(=O)N=S(C)(=O)c1ccc2oc3ccc(C(=O)O)cc3c(=O)c2c1` (stereo not drawn), for which, in test [1], the ED50 came to 0.065 mg/kg.

For the compound `CCOC(=O)C1=CN=S(=O)(c2ccc3oc4ccc(C(=O)O)cc4c(=O)c3c2)C=C1O` (stereo not drawn), the inhibition result in test [3] was “inactive”.

Turning to `CCCCCCc1cc(S(C)(=N)=O)cc2c(=O)c3cc(C(=O)O)ccc3oc12` (stereo not drawn) [SUDEXANOX], the ED50 in test [1] stood at 0.005 mg/kg; in test [2] (0.5 h), 0.19 mg/kg.

Turning to `CS(=O)(=NC(N)=O)c1ccc2oc3ccc(C(=O)O)cc3c(=O)c2c1` (stereo not drawn), the figures for the ED50 in test [1] and in test [2] (0.5 h) were 0.11 mg/kg and 8.6 mg/kg, respectively.

Turning to `CS(=O)(=NC(=O)c1ccccc1)c1ccc2oc3ccc(C(=O)O)cc3c(=O)c2c1` (stereo not drawn), in test [1], the ED50 was found to be 0.68 mg/kg.

On to `CCCCCOc1cc(S(C)(=N)=O)cc2c(=O)c3cc(C(=O)O)ccc3oc12` (stereo not drawn), for which the ED50 came out at 0.005 mg/kg in test [1] and 1.62 mg/kg in test [2] (0.5 h).

As to `CCOC(=O)N=S(C)(=O)c1ccc2oc3ccc(C(=O)O)cc3c(=O)c2c1` (stereo not drawn), the inhibition in vivo at 10 mg/kg in test [3] (0.5 h) amounted to 89%.

On to `CS(=N)(=O)c1ccc2oc3ccc(C(=O)O)cc3c(=O)c2c1` (stereo not drawn), for which the values for the ED50 in test [1] and in test [2] (0.5 h) were 0.033 mg/kg and 2.72 mg/kg, respectively.

Consider `Cc1ccc(S(=O)(=O)N=S(C)(=O)c2ccc3oc4ccc(C(=O)O)cc4c(=O)c3c2)cc1` (stereo not drawn), for which, in test [1], the ED50 was 3.93 mg/kg.

With `Cc1ccc(S(=O)(=O)/N=S(\C)c2ccc3oc4ccc(C(=O)O)cc4c(=O)c3c2)cc1` (stereo not drawn), in test [1], the ED50 was determined as 0.43 mg/kg.

Take `CS(=N)(=O)c1ccc2oc3ccccc3c(=O)c2c1` (stereo not drawn): in test [3], the inhibition entry is “inactive”.
